Source: PubChem BioAssay
A selection: hits, their analogues and other compounds. The true share with any hit is near 4.1%.
ROMK primary = modulators of human ROMK potassium channel | Tet-inducible ROMK, thallium flux fluorescence; actives lie on both sides | P48048 | AID 1918 | B-score at 10 µM | hit rate 2% among 130,000;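 active means signal ratio slope over the read window, or its plate-corrected B-score, at least 3 SD from the plate mean, either direction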;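 further: B-score of the F/F0 ratio slope over 7 to 12 s after thallium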
Dynein cargo inh = dynein cargo transport inhibition | 3617.4 mouse cells, GR-EGFP nuclear translocation imaging; test concentration mostly 20 µM; stimulated with dexamethasone, 1 µM; stronger effect = lower value | hit rate 0.47% among 220,000 | z-score, hits read low;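 active means plate z-score of nuclear minus cytoplasmic receptor signal below a set negative limit, without overly bright fluorescence or cell loss, cut at about -3.5 in these data, passing the limit was not always enough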;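 further: z-score of nuclear minus cytoplasmic ring GR-EGFP intensity difference per well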
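Buffer or medium: tet-free medium with charcoal-stripped serum / Also added: dexamethasone agonist, 1.0 µM final, for 30 min / Timing: induction 48 h, compound 1 h, agonist 30 min / Measured by: high-content fluorescence imaging after fixation / Read-out: nuclear-to-cytoplasmic GR-EGFP distribution per well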
Autophagy mod = alters autophagy in cells; MEF GFP-LC3 puncta imaging; test concentration mostly 10 µM; hit rate 0.98% among 190,000; calls only at 10 µM (by protocol); AID 463193;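 active means percentage of spot-positive cells more than 3 SD above its plate mean, without a fluorescence outlier flag or 80% toxicity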;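 further: spot-positive cell cutoff set from DMSO-treated cells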
Redox H2O2 prof = compounds producing H2O2 with reducing agent – biochemical, NIH compound library profiling, artefact control for MLSCN library redox annotation, primary screen; hit rate 0.03% among 200,000; activation, % at 10 µM; DTT-dependent redox cycling H2O2, phenol red/HRP absorbance; 100% = 100 µM peroxide control, 0% = buffer;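 active means activation of at least 50% relative to the plate's high and low controls in the primary single-dose screen; inactive means activation below 50%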;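 further: compound incubated with DTT at 0.8 mM final as the reducing agent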
KCC2 mod = modulators of human KCC2 chloride dependent transport. Q9H2X9. KCC2 cells, thallium flux FluoZin-2 fluorescence. B-score of Tl+ flux slope (higher = more flux/activation; lower = inhibition) at 10 µM. hit rate 2.2% among 190,000;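 active means thallium flux slope and its plate-corrected score both differing from the plate sample mean at a set confidence after two filtering rounds, in either direction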;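 further: slope of fluorescence scaled to starting intensity during 10 to 20 s after thallium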
Target sequence (Q9H2X9 whole entry, looked up): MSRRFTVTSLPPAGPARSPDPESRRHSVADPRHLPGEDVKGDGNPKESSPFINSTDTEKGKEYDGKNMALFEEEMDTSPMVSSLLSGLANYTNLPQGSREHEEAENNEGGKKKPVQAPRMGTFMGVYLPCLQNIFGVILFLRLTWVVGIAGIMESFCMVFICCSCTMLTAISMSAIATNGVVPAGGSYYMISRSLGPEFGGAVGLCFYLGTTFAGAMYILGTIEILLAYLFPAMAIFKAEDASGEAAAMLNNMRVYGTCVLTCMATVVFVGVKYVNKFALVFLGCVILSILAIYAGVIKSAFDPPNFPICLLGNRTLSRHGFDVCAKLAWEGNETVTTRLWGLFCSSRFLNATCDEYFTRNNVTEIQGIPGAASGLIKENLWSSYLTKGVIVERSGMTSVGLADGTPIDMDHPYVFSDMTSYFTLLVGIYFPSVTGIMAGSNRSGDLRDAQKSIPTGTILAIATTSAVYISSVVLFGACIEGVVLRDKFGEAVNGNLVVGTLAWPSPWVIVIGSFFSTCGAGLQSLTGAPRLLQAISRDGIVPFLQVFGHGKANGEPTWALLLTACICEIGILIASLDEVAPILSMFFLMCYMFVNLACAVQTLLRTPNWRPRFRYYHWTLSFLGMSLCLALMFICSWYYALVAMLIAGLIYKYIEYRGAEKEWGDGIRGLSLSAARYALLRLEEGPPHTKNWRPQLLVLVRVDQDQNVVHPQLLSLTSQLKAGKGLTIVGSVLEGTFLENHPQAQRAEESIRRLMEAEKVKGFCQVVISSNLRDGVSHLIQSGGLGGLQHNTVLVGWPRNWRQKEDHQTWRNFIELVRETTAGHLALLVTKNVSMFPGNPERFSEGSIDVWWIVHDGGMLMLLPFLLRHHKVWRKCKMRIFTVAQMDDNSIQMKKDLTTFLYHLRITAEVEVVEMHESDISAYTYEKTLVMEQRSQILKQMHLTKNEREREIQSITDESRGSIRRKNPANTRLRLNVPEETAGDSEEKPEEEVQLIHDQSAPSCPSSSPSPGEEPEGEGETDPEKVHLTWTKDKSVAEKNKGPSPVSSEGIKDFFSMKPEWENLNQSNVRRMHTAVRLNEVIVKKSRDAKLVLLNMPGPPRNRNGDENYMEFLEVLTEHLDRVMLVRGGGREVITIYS
The depositor's hits bear a star.

`O=C(C1CCN(Cc2ccccc2)CC1)N1CCN(C/C=C/c2ccccc2)CC1` gave ROMK primary -0.39, Dynein cargo inh 0.41, Autophagy mod active, Redox H2O2 prof 0 and KCC2 mod 0.34.
CC(=O)Nc1ccc(-c2nnn(CC(=O)Nc3ccc4c(c3)OCO4)n2)cc1Cl was read as ROMK primary 0.53, Dynein cargo inh -0.24, Autophagy mod active, Redox H2O2 prof -1 and KCC2 mod 1.1.
Screening CCCCOC(=O)Nc1nnc(Cc2ccc(Cl)cc2)s1 returned ROMK primary -0.22, Dynein cargo inh -0.45, Autophagy mod inactive, Redox H2O2 prof -1 and KCC2 mod 0.038.
Screening CSc1nc(SCC(=O)O)c2sc3nc(-c4ccccc4)c4c(c3c2n1)CCC4 returned ROMK primary 1, Dynein cargo inh -0.24 and KCC2 mod 6.1*.
For Cc1cccc(C(=O)NNC(=O)CN2C(=O)c3ccccc3C2=O)c1 the results were Dynein cargo inh 2.3, Autophagy mod inactive, Redox H2O2 prof 0 and KCC2 mod 0.61.
`CCc1ccc(C(=O)NC(CC(C)C)C(=O)O)cc1` (stereo unspecified) gave ROMK primary -0.4, Dynein cargo inh -1.2, Autophagy mod inactive, Redox H2O2 prof -1 and KCC2 mod 4.7*.
`O=C(c1ccc(CSc2nc3ccncc3[nH]2)cc1)N1CCN(c2cccc(Cl)c2)CC1` gave ROMK primary -3.5*, Dynein cargo inh 2, Autophagy mod inactive, Redox H2O2 prof 1 and KCC2 mod -1.9.
Cc1cc(/C=C2\C(=N)N3N=CSC3=NC2=O)c(C)n1Cc1ccccc1 was read as ROMK primary -0.93, Dynein cargo inh 0.49 and KCC2 mod -0.7.
For Cc1ccc(S(=O)(=O)NC2=NCN(CCc3ccccc3)CN2)cc1 the results were ROMK primary 1, Dynein cargo inh -0.82, Autophagy mod inactive and Redox H2O2 prof 0.
`CC1Cc2ccccc2N1C(=S)NC(=O)c1cccc(Br)c1` (stereo unspecified) gave ROMK primary 10*, Dynein cargo inh -0.081, Autophagy mod inactive, Redox H2O2 prof 0 and KCC2 mod 63*.
Screening CC(=O)NCCNC(=O)c1ccc(NC2=NC3CS(=O)(=O)CC3S2)cc1 (stereo unspecified) returned ROMK primary 0.13, Dynein cargo inh -0.23 and KCC2 mod -0.27.
O=C(NC1CCN(C(=O)N2c3ccccc3Sc3ccccc32)CC1)c1ccccc1Cl was read as Dynein cargo inh -0.64, Autophagy mod inactive, Redox H2O2 prof -8 and KCC2 mod -0.92.
For CCCCc1n[nH]c(=S)n1Cc1ccc(C)cc1 the results were ROMK primary -1, Dynein cargo inh -0.46, Autophagy mod inactive, Redox H2O2 prof -2 and KCC2 mod 0.77.
For COc1cc(NC(=O)CCN2CCN(Cc3ccccc3)CC2)cc(OC)c1 the results were ROMK primary -0.041, Dynein cargo inh -0.62, Autophagy mod inactive, Redox H2O2 prof 0 and KCC2 mod -0.9.
Screening Cn1c(=O)[nH]c(=O)c2c1nc(N/N=C/c1ccncc1)n2Cc1ccc(Cl)cc1 returned ROMK primary -0.31, Dynein cargo inh -0.28 and KCC2 mod 0.47.
CC(=O)OC1COC(OC2C(O)C(C)OC(OC3C(OC4CCC5(C)C(CCC6(C)C5CC=C5C7CC(C)(C)CCC7(C(=O)O)CCC56C)C4(C)CO)OCC(O)C3O)C2O)C(O)C1OC(C)=O (stereo unspecified) was read as Dynein cargo inh -5.3*, Autophagy mod inactive, Redox H2O2 prof -1 and KCC2 mod 0.31.
For Cc1ccc2nsnc2c1N(S(C)(=O)=O)S(C)(=O)=O the results were ROMK primary 1, Dynein cargo inh 1.7, Autophagy mod inactive, Redox H2O2 prof 0 and KCC2 mod -0.63.
`N#C/C(=C(/O)c1ccco1)c1nc2ccccc2s1` gave Dynein cargo inh -0.044, Autophagy mod inactive, Redox H2O2 prof -4 and KCC2 mod -1.3.
For CCC(=O)NC(c1cccs1)c1cc(Cl)c2cccnc2c1O (stereo unspecified) the results were ROMK primary 0.03, Dynein cargo inh -0.091, Autophagy mod active, Redox H2O2 prof 0 and KCC2 mod 0.35.
Screening NC(=O)C1CCN(CC(=O)Nc2cccc(C(=O)Nc3cccc(C(F)(F)F)c3)c2)CC1 returned Dynein cargo inh -0.085, Autophagy mod inactive, Redox H2O2 prof 0 and KCC2 mod -0.081.
Screening CC1=NN(C(N)=S)C(=O)C1N=Nc1ccc(C)cc1C (stereo unspecified) returned ROMK primary 0.46, Dynein cargo inh -0.64, Autophagy mod inactive, Redox H2O2 prof -2 and KCC2 mod 21*.
Cc1ccc(C(C(=O)NC2CCCCC2)N(C(=O)Cc2c[nH]c3ccccc23)c2ccccc2C)o1 (stereo unspecified) was read as ROMK primary 0.51, Dynein cargo inh 1.2, Autophagy mod inactive, Redox H2O2 prof 0 and KCC2 mod 0.24.
Clc1cccc(CSc2nnc(-c3ccccn3)n2Cc2ccco2)c1 was read as ROMK primary -0.73, Dynein cargo inh -2.1, Autophagy mod inactive and Redox H2O2 prof -1.
Screening CCn1c(SCC(=O)C(C)(C)C)nnc1-c1cnccn1 returned Dynein cargo inh -0.91, Autophagy mod inactive, Redox H2O2 prof 0 and KCC2 mod -0.6.
Screening O=C(O)c1cccc(COCC(F)(F)C(F)F)c1 returned ROMK primary 0.11, Dynein cargo inh -0.058, Autophagy mod active, Redox H2O2 prof 1 and KCC2 mod -0.21.
`CN1CCN(c2nc(-c3cccnc3)nc3ccccc23)CC1` gave ROMK primary -0.76, Dynein cargo inh -0.11, Autophagy mod inactive, Redox H2O2 prof 2 and KCC2 mod -0.75.
O=c1oc2ccccc2cc1-c1nc2c(s1)CCc1ccccc1-2 was read as ROMK primary -0.052, Dynein cargo inh -2.6, Autophagy mod active, Redox H2O2 prof 0 and KCC2 mod 0.0098.
For CCOc1ccccc1N1CC(C(=O)Nc2ccc3c(c2)OCCO3)CC1=O (stereo unspecified) the results were ROMK primary -0.67, Dynein cargo inh 1, Autophagy mod active, Redox H2O2 prof -2 and KCC2 mod -0.76.
Screening CC(C)c1nc(=S)c2ccccc2[nH]1 returned Dynein cargo inh -1.2, Autophagy mod inactive, Redox H2O2 prof 2 and KCC2 mod 19*.
CCc1ccc(NC(=O)Cn2cccc2)cc1 was read as Dynein cargo inh 0.45, Autophagy mod inactive, Redox H2O2 prof 0 and KCC2 mod 1.6.
Screening Cc1ccc(C(=O)N/N=C(/CC(=O)c2cccs2)C(F)(F)F)cc1 returned Dynein cargo inh -0.22, Autophagy mod inactive, Redox H2O2 prof 0 and KCC2 mod 64*.
`O=C1NC(=S)S/C1=C\c1ccc(SCc2ccccc2)o1` gave ROMK primary 1.2, Dynein cargo inh -0.052, Autophagy mod inactive, Redox H2O2 prof 0 and KCC2 mod 29*.
